Measurements pooled from the literature.
GRK4: G protein-coupled receptor kinase 4 (GRK4, Homo sapiens, UniProt P32298)
OPRM1: Mu-type opioid receptor (OPRM1, Homo sapiens, UniProt P35372)

SMILES | target | assay | conditions | measurement | result
Cc1cc(S(=O)(=O)N[C@H]2CC[C@H](CN3CCN(c4ccc(C5CCC(=O)NC5=O)cc4F)CC3)CC2)ccc1Nc1ncc(C(F)(F)F)c(N2CCC[C@](C)(O)C2)n1 (stereo partly shown) | GRK4 | binding, competition with immobilised ligand | 1 µM | remaining binding | 89%
CCN1/C(=C/C(C)=O)Sc2ccc(F)cc21 | OPRM1 | ligand displacement, radioligand | 10 µM | inhibition | 0.11%
C1=C/COCc2cc(ccc2OCCN2CCCC2)Nc2nccc(n2)-c2cccc(c2)COC/1 | eIF-2-alpha kinase GCN2 (EIF2AK4, Homo sapiens, UniProt Q9P2K8, S808G) | binding | 0.1 µM | remaining binding | 9.6%
C#Cc1cc(-c2cc(Nc3nc(N[C@@H](C)c4ccc(F)cn4)ncc3Cl)n[nH]2)ccc1C=O | cGMP-dependent protein kinase 1 (PRKG1, Homo sapiens, UniProt Q13976) | enzyme activity, inhibitor | 0.2 µM | inhibition | 3.89%
C[C@]1(O)CCCN(c2nc(Nc3ccc(S(=O)(=O)N[C@H]4CC[C@H](CN5CCN(c6ccc(C7CCC(=O)NC7=O)cc6F)CC5)CC4)cc3Cl)ncc2C(F)(F)F)C1 (stereo partly shown) | GRK4 | binding, competition with immobilised ligand | 1 µM | remaining binding | 93%
Cc1cc(O)c(-c2ccc([C@@H](C)CN(C)C)cc2)c2c1[nH]c(=O)c1sccc12 | SRSF protein kinase 1 (SRPK1, Homo sapiens, UniProt Q96SB4) | enzyme activity, inhibitor | 0.1 µM | inhibition | 1.88%
NC/C(=C\F)COc1cccc(Cn2c(=S)[nH]c(=O)c3[nH]cnc32)c1 | OPRM1 | ligand displacement, radioligand | 10 µM | inhibition | < 50%
COc1ccc2oc(-c3ccc4nc(N)oc4c3)c/c(=N\c3ccccc3NC(=O)CCN)c2c1 | Protein kinase C alpha type (PRKCA, Homo sapiens, UniProt P17252) | binding | 1 µM | remaining binding | 100%
CCCCC(=O)Nc1ccc(-c2ccc3ncn(CCC)c(=O)c3c2)cn1 | Ephrin type-A receptor 6 (EPHA6, Homo sapiens, UniProt Q9UF33) | binding, competition with immobilised ligand | 0.5 µM | remaining binding | 100%
Cc1cc(F)cc2c(CCC(=O)N[C@@H]3C(=O)NC[C@H]3O)c(-c3ccc(F)cc3)[nH]c12 | OPRM1 | cell-free assay | 10 µM | inhibition | 5%
